Measurements as given in ChEMBL document CHEMBL4229485, “The design, synthesis, and evaluation of organic dithienopyrrole-based D-π-A dyes for use as sensitizers in photodynamic therapy” (Bioorg Med Chem Lett, 2018).
The source made the active and inactive calls. The calls are words filed in the database; no cut-off is given here.

Columns and labels:
[1] = Dark toxicity in human HeLa cells assessed as reduction in cell viability after 48 hrs by MTT assay; assay type: cell-based
HeLa [2] = assay: Phototoxicity in human HeLa cells assessed as reduction in cell viability preincubated for 1 hr followed by LED light irradiation for 15 mins measured after 48 hrs by MTT assay; assay type: functional, cell-based; conditions: light or radiation study
Outline: (§1)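 HeLa cells were treated with the sensitizer and photo-irradiated. IC50 is the sensitizer concentration that reduced viability by 50%, read from semi-logarithmic dose-response plots.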

[3] = Induction of oxidative damage to human serum albumin assessed as oxidation of tryptophan residue at 10 uM after 15 to 45 mins by fluorescence assay; assay type: functional
Outline: (§2)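 Sensitizer (10 µM) and HSA (20 µM) in PBS were irradiated with white LED light (420–750 nm, 8.0 ± 0.5 mW/cm2). Photo-oxidation of HSA's single tryptophan was followed as the loss of its intrinsic fluorescence at around 350 nm.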

HEK293 = assay: Phototoxicity in HEK293 cells assessed as reduction in cell viability preincubated for 1 hr followed by LED light irradiation for 15 mins measured after 48 hrs by MTT assay; assay type: functional, cell-based; conditions: Homo sapiens, HEK293, light or radiation study
[4] = Dark toxicity in HEK293 cells assessed as reduction in cell viability measured after 48 hrs by MTT assay; assay type: cell-based; conditions: human
[5] = Dark toxicity in HEK293 cells assessed as inhibition of cell viability at 10 uM measured after 48 hrs by MTT assay relative to control; assay type: cell-based; conditions: human, read-out: INH
HeLa [6] = assay: Phototoxicity in human HeLa cells assessed as reduction in cell viability preincubated for 1 hr followed by LED light irradiation for 60 mins measured after 48 hrs by MTT assay; assay type: functional, cell-based; conditions: light or radiation study; outline: as §1
[7] = Induction of oxidative damage to human serum albumin assessed as oxidation of tryptophan residue at 10 uM after 15 to 45 mins in presence of ROS quencher L-ascorbic acid by fluorescence assay; assay type: functional; outline: as §2
[8] = Drug uptake in cytoplasm of human HeLa cells at 10 uM after 1 hr by Hoechst 33342 staining based confocal microscopic method; assay type: ADME, subcellular
[9] = Drug uptake in nucleus of human HeLa cells at 10 uM after 1 hr by Hoechst 33342 staining based confocal microscopic method; assay type: ADME, subcellular

| Structure (SMILES) | IC50 [1] | IC50 (HeLa [2]) | Activity [3] | further results |
| --- | --- | --- | --- | --- |
| CN(C)c1ccc(-c2cc3c(s2)c2sc(-c4ccc(/C=C(\C#N)C(N)=O)s4)cc2n3C(C)(C)C)cc1 | 54 µM | 5 µM | inactive | – |
| N#C/C(=C\c1ccc(-c2ccc(-c3ccc(N(c4ccccc4)c4ccccc4)cc3)s2)s1)C(=O)O | 21.9 µM | 0.21 µM | – | IC50 (HEK293): 0.16 µM; IC50 at 48 h [4]: > 10 µM; cytotoxicity at 48 h, 10 µM [5]: 32% |
| COc1ccc(-c2cc3c(s2)c2sc(-c4ccc(/C=C(\C#N)C(N)=O)s4)cc2n3C(C)(C)C)cc1 | 15.7 µM | 0.56 µM | Active | – |
| C=CC1=C(C)c2cc3[nH]c(cc4nc(cc5[nH]c(cc1n2)c(C)c5C=C)C(C)=C4CCC(=O)O)c(CCC(=O)O)c3C | 12.5 µM | 0.75 µM | – | – |
| COc1ccc(-c2cc3c(s2)c2sc(-c4ccc(C=O)s4)cc2n3C(C)(C)C)cc1 | 68.6 µM | 3.8 µM | inactive | – |
| COc1ccc(-c2cc3c(s2)c2sc(-c4ccc(/C=C(\C#N)C(=O)O)s4)cc2n3C(C)(C)C)cc1 | 43.4 µM | 0.19 µM | Active | IC50 (HeLa [6]): 0.063 µM; IC50 (HEK293): 0.043 µM; IC50 at 48 h [4]: > 10 µM; cytotoxicity at 48 h, 10 µM [5]: 7%; Activity [7]: Active; Drug uptake [8]: Active; Drug uptake [9]: Active |
| CC(C)(C)n1c2cc(-c3ccc(N(c4ccccc4)c4ccccc4)cc3)sc2c2sc(-c3ccc(/C=C(\C#N)C(N)=O)s3)cc21 | > 100 µM | > 100 µM | inactive | – |
| CCCCN1C(=O)C(=C/C=C/C=C2\Oc3ccccc3N2CCCS(=O)(=O)O)C(=O)N(CCCC)C1=S | > 100 µM | 16 µM | – | – |
| CC(C)(C)n1c2cc(-c3ccc(N(c4ccccc4)c4ccccc4)cc3)sc2c2sc(-c3ccc(/C=C4\SC(=S)N(CC(=O)O)C4=O)s3)cc21 | 60.2 µM | 17.1 µM | inactive | – |
| CC(C)(C)n1c2cc(-c3ccc(N(c4ccccc4)c4ccccc4)cc3)sc2c2sc(-c3ccc(C=O)s3)cc21 | 67 µM | 45 µM | inactive | – |
| CN(C)c1ccc(-c2cc3c(s2)c2sc(-c4ccc(/C=C(\C#N)C(=O)O)s4)cc2n3C(C)(C)C)cc1 | 15.5 µM | 0.6 µM | Active | – |
| CN(C)c1ccc(-c2cc3c(s2)c2sc(-c4ccc(/C=C5\SC(=S)N(CC(=O)O)C5=O)s4)cc2n3C(C)(C)C)cc1 | > 100 µM | 12.1 µM | inactive | – |
| CN(C)c1ccc(-c2cc3c(s2)c2sc(-c4ccc(C=O)s4)cc2n3C(C)(C)C)cc1 | > 10 µM | 2.5 µM | inactive | – |
| COc1ccc(-c2cc3c(s2)c2sc(-c4ccc(/C=C5\C(=O)N(CCO)C(=O)C(C#N)=C5C)s4)cc2n3C(C)(C)C)cc1 | 60 µM | 15.9 µM | – | – |
| CC(C)(C)n1c2cc(-c3ccc(N(c4ccccc4)c4ccccc4)cc3)sc2c2sc(-c3ccc(/C=C(\C#N)C(=O)O)s3)cc21 | > 100 µM | > 100 µM | inactive | – |
| COc1ccc(-c2cc3c(s2)c2sc(-c4ccc(/C=C5\SC(=S)N(CC(=O)O)C5=O)s4)cc2n3C(C)(C)C)cc1 | 63.9 µM | 5.7 µM | inactive | – |
